The EternaBench riboswitch data

System: MS2 coat protein
Assay: apparent Kd, MS2 coat protein; higher = weaker binding; RNA-MaP array; FMN 200 µM where present
How it was run: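 Apparent Kd: the median of filtered binding-curve fits from single clusters. Designs were transcribed on Illumina sequencing-chip clusters by stalled E. coli RNA polymerase and titrated with SNAP-549-labelled MS2 coat protein from 0.7 or 1.5 nM, doubling to 3 µM, in 100 mM Tris-HCl pH 7.5, 80 mM KCl, 4 mM MgCl2, BSA, DTT, yeast tRNA and Tween-20. Each series ran without and then with constant ligand, and green signal was normalised to red-channel RNA signal and control-cluster median Fmax.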

[1] = designed as: ON switch for flavin mononucleotide, no ligand
[2] = ligand present: flavin mononucleotide, designed as: ON switch for flavin mononucleotide
[3] = designed as: OFF switch for flavin mononucleotide, no ligand
[4] = ligand present: flavin mononucleotide, designed as: OFF switch for flavin mononucleotide

Sequence	apparent Kd [1]	apparent Kd [2]	apparent Kd [3]	apparent Kd [4]
UUGAAUUGAAACAUGAGGAUCACCCAUGUGUCAUAAUUGACAUAGGAUAUGUAUAUACUUUUAUAAUAGAAGGAUGACGAUACU	15.6 nM	12.7 nM		
UAAAAUUUAUGAUAUUAUGACAGUAGAAGGCUAUACAUGUUGAUACAUGAGGAUCACCCAUGUAUAGAGGAUAUAUACAUUUAU			845 nM	832 nM
UGGUACAUGGGAGGAUAUGGGUUGAUAACAUGAGGAUCACCCAUGUUAAAUAUGCCUAAUGGCAACUAGAAGGCCCAUGUACCU	377 nM	40.8 nM		
AAUUAUUUACAGAAGGAGUAAGAUUAUGUAUUACUAGGAUAUGUUCACAUGAGGAUCACCCAUGUCAUUGUAGGUUUUAUAUGU			10.8 nM	8.19 nM
GUAGCAUACAGAGGAUAUUCAAAACCGCAAAGCGGACAUGAGGAUCACCCAUGUGGCGAAAGCCGGGAGAAGGCUGAAUGCUAC	18.7 nM	16.1 nM		
CCGCAAAAGCAGGAUAUCGUAUCGGAUACGAUACGAGAAGGGCUAACAUGAGGAUCACCCAUGUGUCCUAGCGG			16.9 nM	25.6 nM
UCGGCCGCCGUGAGGAUAUGCCCGCGCGCCCGCGGGCAGAAGGCACAUGAGGAUCACCCAUGUCCCGCGGCAUU			16.2 nM	35.1 nM
GGACGUCACUCAAACAAUUAAACAUGAGGAUCACCCAUGUCACAGGAUAUGGAUCCUAAUUGGAUCCAGAAGGGUGAGACGUCC	251 nM	222 nM		
GGGUGGCGUAGAGGAUAUGUGGUACAUGAGGAUCACCCAUGUGCAUAUGAUGUUCGUGUGUCAUCAUAGAAGGCUACGUCGCUA	132 nM	62.9 nM		
GUCAGCUCGUGAGGAUAUACAUGUGCUGGAAACAGCACUAUUGUGUUCACAUGAGGAUCACCCAUGUAGAAGGCACGAGCUGAU			18.2 nM	85.6 nM
GUAAGAAAUACAGGAUAUGUUAGUUUUAAGUGUAUUGGUUAUUACUUAAUUACAGAAGGGUAUUACAUGAGGAUCACCCAUGUA	14.8 nM	9.06 nM		
UGUUGUAUUACAGGAUAUCUAUUAGUUUAAUUUAGAGAAGGGUAUUCACAUGAGGAUCACCCAUGUAUAUACGAGGAAGUUGUG	53 nM	62.2 nM		
CCCACGUCAGGAUAUCCAAAGGUCCGAAAUAACGGUACUUUGGAGAAGGGACAUGAGGAUCACCCAUGUCCUCG			18.9 nM	28.8 nM
AGCUGUGGCCGAGGAUAUCUACCUUCAAUAACCGAAAUAUAAUCGGACAUGAGGAUCACCCAUGUAGAGAAGGCGGUCUCAGCA			14.8 nM	96.2 nM
ACUUGUAAGUAGAAGGCAGUCAUUAUAUUAAUCAUGUAGACAUGAGGAUCACCCAUGUAGAGUACUGAGGAUAUACAUCGAUAG			12.5 nM	9.85 nM
CAGUACUGAGGAUAUACAUGAGGAUCACCCAUGUGAAAAAGCUACGAAAGUAGCAAAUGUAGAAGGCAGUACUG			34.3 nM	254 nM
CUUUUGUGAGGAUAUCAGUAGUAAAUAAAUAAAAUUACUAUUGAGAAGGCACAUGAGGAUCACCCAUGUUCCUC			34.7 nM	184 nM
GGUGCCAUGUAGAAGGCAGAUCUGAUUCACAUCUGAGGAUAUACAUGAGGAUCACCCAUGUAAAGGCACCGCACGAGAGUGCAA			16.3 nM	15 nM
GCUGUGGCAUGAGGAUAUGGACAGCUUUGCUGUCCAGAAGGCAUGUCAAUAGACAUGAGGAUCACCCAUGUAGUUAACACAGCA	498 nM	39.4 nM		
GUAUUGUGAGGAUAUCCAAUAUAUGACAUGAGGAUCACCCAUGUUUCCACUCGUACCUCCGGAGAAGGCACAGUUU			28.3 nM	24.3 nM
AGAAACUACGAGAAGGACAUGAGAACCUUCAUUUACAUGAGGAUCACCCAUGUAGGAUAUCGUAGUUUCAGGAUCGUGAGAUCA			45.6 nM	232 nM
AGCUACGUUUCGUAGCAGCUAGGUGAGGAUAUCCUUUUACAUGAGGAUCACCCAUGUUAGCCAUGGGAGAAGGCGCCUAGAAAG	498 nM	37.7 nM		
AGAUAUAACUCAGGAUAUCAGCAUGGGUAGAUUACAUGAGGAUCACCCAUGUGCAUGUCCCGGCAUGAGAAGGGAGUAACGCAA	81.8 nM	27.4 nM		
CUUGAAUAAGUGAGGAUAUACUGUUAGUAAUGAUUGUAGAAGGUACAUGAGGAUCACCCAUGUUUAUUCUUUAU			15.7 nM	16 nM
GCUAUCGAUGUAGGAUAUGCUAGAGAAACUCUGGCAGAAGGACAUGAGGAUCACCCAUGUCAAUGGAUGGAGAGAAGAGAUGGC			24.1 nM	58 nM
UAUAUAUAGUAAGGAUAUGUAUUUGUUUUAUAAACAGAAGGUACUGACAUGAGGAUCACCCAUGUUUUAGUGUGGGCAUGUAGA			39.5 nM	41.4 nM
UUUUUGUCAGAGGAUAUCAUAGUCAGUUUUAAGUGAGAAGGUUGAACAUGAGGAUCACCCAUGUGACCUUGGUG			23.6 nM	21.6 nM
GGACAUUUACAGAAGGGCAAAUUUUAUAGUGAAUAUUUAGUUCUGAUUUGCAGGAUAUGUGGAACAUGAGGAUCACCCAUGUCC	13.8 nM	6.71 nM		

Sequence	apparent Kd [1]	apparent Kd [2]	apparent Kd [3]	apparent Kd [4]
GUGCCUUGGGAGAAGGUUACUAGCAAAGCUAUUAAAGGAUAUUCAUACCGGAAACGGACAUGAGGAUCACCCAUGUGGCACAAA	1120 nM	118 nM		
AACAGUACAGGAUAUACAUGAGGAUCACCCAUGUGAGACUUAAGUGGCGUACCACAAAGUAGAAGGGUACUGGA			94.7 nM	545 nM
CUUUUGUGAGGAUAUUCGUAGUAGGGUCAUGGCACUAUUAUGAAGAAGGCACAUGAGGAUCACCCAUGUACCUU			15.3 nM	26.8 nM
GCCAUCGCAUGAGGAUAUAAAAUUAUAAUUAAAUUAGAAGGCAUGUCAUAAGACAUGAGGAUCACCCAUGUAGUUAAGAUGGCA	483 nM	132 nM		
GCACUGGAUGUAGGAUAUCAGGACGAUAAGUCCUGAGAAGGACAUGAGGAUCACCCAUGUAACUCAUAACCAGUGCAUAAUAUA			15 nM	24.8 nM
UGCUACGUUUCGUAGCAGCUAGGUGAGGAUAUUCAAUUUUUCACAUGAGGAUCACCCAUGUAUGUGAAGAAGGCGCCUAGAAAG	12.3 nM	5.26 nM		
CCUAAGGAGGCAGGAUAUAGUGUGGUGGCCGGGCUCCCACGGCGAGCGGCACUAGAAGGGUCACUACAUGAGGAUCACCCAUGU	73.3 nM	30 nM		
GGAUAGGACAGAGGAUAUACGUGCUAGAGAUACUAGCAAAAUUUCCUCACAUGAGGAUCACCCAUGUAGAAGGCUUUCCUAUCG			6.3 nM	37 nM
AAUAAACUCACAGGAUAUAGCAGAUGUCGCGUGAACUUACAGGCGACGAUGCUAGAAGGGUGACCACAUGAGGAUCACCCAUGU	1200 nM	142 nM		
CUUUUGUGAGGAUAUUAGUAGUUAAUAAAUAAAAUUACUACUGAGAAGGCACAUGAGGAUCACCCAUGUUCCUC			31.5 nM	226 nM
AGGUAUCCUGAGAAAUUUCUCCACAUGAGGAUCACCCAUGUAGAGGAUAUCGACGCUGUGCGGUUCGAGAAGGCUACACUAAAA				15.3 nM
CUUCAGUAAGGAUAUCAGCUUAGGAGGUUGGUAAUGAGAGCUGAGAAGGUACAUGAGGAUCACCCAUGUUAGUU			20.3 nM	33 nM
AAGUCCAGAGGAUAUCAGACGCGGCACAUGAGGAUCACCCAUGUAUUCCCGUCUGCCGACUGAGAAGGUUGGAAAG			12 nM	17.8 nM
CCCACGUGUGCAGGAUAUCCCACGAGCGCAACAUGAGGAUCACCCAUGUACCUGAGUCUCGGAACGGAGAAGGGUACAUGUUAU	432 nM	101 nM		
UGAACUAUGUAGAAGGCCCACAUUUAUAUGUAGGGAGGAUAUACAUGAGGAUCACCCAUGUAAAGAGCAAGAGGAUUUGACAGA			10.7 nM	19.6 nM
AAAUGCCUGUCGAUGCUCGACAUGAGGAUCACCCAUGUAUAGCAGGAUAUGCAGACCUGACUCGUGCAGAAGGGCUAUACCUAA			12.6 nM	64.3 nM
AUUGUGUGAGGAUAUUAGUAGUAGAUGAAUGGAGUUGUGGCUGAGAAGGCACAUGAGGAUCACCCAUGUUCCUU			22.3 nM	25.9 nM
UGGUACAUCGGAGGAUAUCAUGUAAAUACAUGAGGAUCACCCAUGUCGAUGGAGACAUCGGAGAUUGAGAAGGCCGAUGUACCU	480 nM	23.4 nM		
GGUCGUCAAGUCAGGAUAUCGUAUAGUAGAUGUAACGAGAAGGGACAUGAGGAUCACCCAUGUCGUCUCAUCAG			18.9 nM	25.8 nM
UUUUAGCAGUCAGGAUAUGCAACGCACAACGACGCAGAAGGGACAUGAGGAUCACCCAUGUUAUGGUUCUGGUACUAUGACGUU			18.1 nM	24.6 nM
UUCAUGUGAGGAUAUGUGUACUGCUUUCUGUUUAGAUGUACACAGAAGGCACAUGAGGAUCACCCAUGUAGUAC			45.5 nM	31.8 nM
ACAUGAGGAUCACCCAUGUAUUACAUGGUUAAGUUUAUUAACAGAAGGCGAAAAUACUUAUUGUUCGAGGAUAUGUAAUCAAUU			38 nM	54.3 nM
GUGAAGUGAGGAUAUACGAGAGAGGCUGAACCUGGAGAGAAGUAGAAGGCACAUGAGGAUCACCCAUGUUAGGA			39.6 nM	30.3 nM
AUCUCAGGACGAGGAUAUCAAUACAUGAGGAUCACCCAUGUAUUACUACUGUGAUCCUUCAAGGCUGAGAAGGCGUCCCAAAUG			20.7 nM	37.8 nM
CGAUGUUAUGCAGGAUAUCUCUCUUGAAUGCGGAGAGAAGGGCAUAGGGAGACAUACGCCUUAUUACAUGAGGAUCACCCAUGU			9.02 nM	7.92 nM
AACAUGAGGAUCACCCAUGUCCCACCAGAAGGCUGGCGGCCACGGUAACGGCCGUGGCAAAUAACAGAGGAUAUGGUGAAUGCA	66.3 nM	17.9 nM		
GGAUGACAAAGUCAUCCAAUUCGAACAUGAGGAUCACCCAUGUAGGAUAUCGUACUCAAAGAGUACGAGAAGGACAUGUGCUUU			40.3 nM	154 nM
